Key:
Cytochrome P450 2B6 = target: T1, Cytochrome P450 2B6 (Homo sapiens, UniProt P20813); test: Drug metabolism assessed as human CYP2B6-mediated metabolite formation at 2 uM after 30 mins by HPLC method; assay type: ADME; conditions: recombinant enzyme, 0.5 h
T1 sequence (P20813 whole entry): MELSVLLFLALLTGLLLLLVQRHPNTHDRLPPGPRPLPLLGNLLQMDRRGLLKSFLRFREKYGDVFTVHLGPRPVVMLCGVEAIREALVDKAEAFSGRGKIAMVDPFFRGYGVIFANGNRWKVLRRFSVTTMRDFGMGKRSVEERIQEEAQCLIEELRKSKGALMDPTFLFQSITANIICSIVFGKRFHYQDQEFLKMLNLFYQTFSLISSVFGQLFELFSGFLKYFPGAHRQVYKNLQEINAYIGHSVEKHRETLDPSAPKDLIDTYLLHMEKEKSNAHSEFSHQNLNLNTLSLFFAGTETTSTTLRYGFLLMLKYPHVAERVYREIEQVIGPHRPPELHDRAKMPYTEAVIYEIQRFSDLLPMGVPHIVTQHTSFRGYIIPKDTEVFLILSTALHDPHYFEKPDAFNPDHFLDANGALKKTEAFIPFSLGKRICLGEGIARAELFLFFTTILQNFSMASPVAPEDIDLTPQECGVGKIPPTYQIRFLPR
Procedure, shortened: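 Each recombinant human P450 was used at 50 pmol/mL with an NADPH-generating system and 2 μM 14C-T-5224 (0.5% DMSO final). Buffer was 100 mM Tris-HCl pH 7.5, except 100 mM potassium phosphate pH 7.4 for CYP2A6 and CYP2C9*1. Incubation ran 30 min at 37°C and was stopped with acetonitrile/methanol. Radioactive metabolite peaks were detected by C18 HPLC.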

[1] = target: T2, UDP-glucuronosyltransferase 1A3 (Homo sapiens, UniProt P35503); test: Substrate inhibition of human UGT1A3-mediated T-5224 hydroxyl O-glucuronide formation after 10 to 60 mins in presence of UDP-glucuronic acid by HPLC method; assay type: ADME
T2 sequence (P35503 whole entry): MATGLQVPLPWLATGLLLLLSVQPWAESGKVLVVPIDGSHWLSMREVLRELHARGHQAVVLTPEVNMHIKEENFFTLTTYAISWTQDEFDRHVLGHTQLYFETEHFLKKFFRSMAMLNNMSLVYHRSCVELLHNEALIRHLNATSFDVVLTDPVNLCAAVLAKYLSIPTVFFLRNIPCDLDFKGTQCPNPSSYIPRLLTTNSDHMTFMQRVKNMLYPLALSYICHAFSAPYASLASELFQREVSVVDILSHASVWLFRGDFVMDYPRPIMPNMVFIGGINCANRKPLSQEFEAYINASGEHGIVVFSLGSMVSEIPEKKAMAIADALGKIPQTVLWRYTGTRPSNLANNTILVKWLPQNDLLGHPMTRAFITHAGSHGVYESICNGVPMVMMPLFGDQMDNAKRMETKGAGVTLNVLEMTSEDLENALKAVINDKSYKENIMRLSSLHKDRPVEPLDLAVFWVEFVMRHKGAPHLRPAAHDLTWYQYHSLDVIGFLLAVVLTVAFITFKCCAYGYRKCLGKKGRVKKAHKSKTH
Procedure, shortened: (§1)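 Recombinant human UGT1A1, UGT1A3 or UGT1A8 from baculovirus-infected insect cells (0.1 mg protein/mL) in 50 mM Tris-HCl pH 7.5, 8 mM MgCl2, alamethicin, 2% DMSO. T-5224 at 1–50 μM with 2 mM UDPGA for 60 min at 37°C. HPLC with UV at 290 nm. Triplicates fitted to a substrate-inhibition model. kcat uses UGT content quantified by immunoblot against recombinant UGT1A1/UGT2B4 standards.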

[2] = target: T3, UDP-glucuronosyltransferase 1A1 (Homo sapiens, UniProt P22309); test: Drug metabolism assessed as Vmax/Km ratio for human UGT1A1-mediated T-5224 hydroxyl O-glucuronide formation per mg protein after 10 to 60 mins in presence of UDP-glucuronic acid by HPLC method; assay type: ADME; conditions: recombinant enzyme
T3 sequence (P22309 whole entry): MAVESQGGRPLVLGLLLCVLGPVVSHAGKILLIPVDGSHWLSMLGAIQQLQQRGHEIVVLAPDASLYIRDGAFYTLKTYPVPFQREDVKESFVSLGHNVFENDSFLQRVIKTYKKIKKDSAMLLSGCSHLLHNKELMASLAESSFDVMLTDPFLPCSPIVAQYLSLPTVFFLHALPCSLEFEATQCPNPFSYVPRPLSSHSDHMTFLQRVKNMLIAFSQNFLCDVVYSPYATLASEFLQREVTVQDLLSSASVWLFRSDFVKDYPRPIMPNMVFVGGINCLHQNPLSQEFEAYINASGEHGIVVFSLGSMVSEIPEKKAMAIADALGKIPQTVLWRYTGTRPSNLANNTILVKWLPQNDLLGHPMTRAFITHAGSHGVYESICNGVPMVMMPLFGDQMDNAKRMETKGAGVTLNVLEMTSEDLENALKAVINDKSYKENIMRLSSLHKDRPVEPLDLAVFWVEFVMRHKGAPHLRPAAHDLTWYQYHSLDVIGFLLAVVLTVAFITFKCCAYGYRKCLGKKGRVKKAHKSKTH
Procedure, shortened: (§2)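 Kinetics used recombinant UGT1A1, 1A3 or 1A8 (0.1 mg protein/mL) with T-5224 at 1–50 μM, 2 mM UDPGA and 60 min at 37°C, in triplicate. G2/G3 were measured by HPLC at 290 nm and fitted to a substrate-inhibition model (Vmax, Km, Ksi). UGT content was quantified by immunoblot, and kcat = Vmax/E0 was derived from it.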

[3] = Drug metabolism in pooled human intestinal microsomes assessed as T-5224 hydroxyl O-glucuronide formation at 10 uM after 10 mins by HPLC method; assay type: ADME, Intestine, Microsome
Procedure, shortened: (§3)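 T-5224 at 10 μM incubated for 10 min at 37°C with UDPGA (2 mM) in pooled liver (0.5 mg protein/mL) or intestinal (0.25 mg protein/mL) microsomes. Buffer was 50 mM Tris-HCl pH 7.5 with 8 mM MgCl2 and alamethicin, after 5 min preincubation. Stopped with acetonitrile; glucuronides quantified by HPLC at 290 nm.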

[4] = Drug metabolism in pooled human intestinal microsomes assessed as T-5224 acyl O-glucuronide formation at 10 uM after 10 mins by HPLC method; assay type: ADME, Intestine, Microsome; procedure, shortened: as §3
[5] = target: T2, UDP-glucuronosyltransferase 1A3; test: Drug metabolism assessed as Vmax/Km ratio for human UGT1A3-mediated T-5224 hydroxyl O-glucuronide formation per mg protein after 10 to 60 mins in presence of UDP-glucuronic acid by HPLC method; assay type: ADME; conditions: recombinant enzyme; procedure, shortened: as §2
[6] = Drug metabolism in human intestinal microsomes assessed as T-5224 acyl O-glucuronide formation per mg protein after 10 to 60 mins by HPLC method; assay type: ADME, Intestine, Microsome
Procedure, shortened: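 Pooled liver microsomes (0.5 mg/mL) were incubated 10 min. Pooled intestinal microsomes (0.25 mg/mL) ran 10 min at T-5224 10–50 μM and 20 min at 1–5 μM. Buffer was 50 mM Tris-HCl pH 7.5 with 8 mM MgCl2, alamethicin and 2 mM UDPGA, at 37°C, in triplicate. Glucuronides G2/G3 were read by HPLC at 290 nm and fitted for Vmax/Km.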

[7] = target: T3, UDP-glucuronosyltransferase 1A1; test: Substrate inhibition of human UGT1A1-mediated T-5224 hydroxyl O-glucuronide formation after 10 to 60 mins in presence of UDP-glucuronic acid by HPLC method; assay type: ADME; procedure, shortened: as §1

Drug metabolism (Cytochrome P450 2B6): metabolite_not_detected
Ki [1]: 2550 nM
Vmax/Km [2]: 26.2 µL/min
Drug metabolism [3]: metabolite_detected
Drug metabolism [4]: metabolite_detected
Vmax/Km [5]: 47.5 µL/min
Vmax [6]: 241 pmol/min
Ki [7]: 4.67 µM
SMILES: O=C(O)CCc1cc(C(=O)c2ccc(OC3CCCC3)cc2O)ccc1OCc1ccc2c(O)noc2c1

From ChEMBL document CHEMBL3526015, “Metabolism of the c-Fos/activator protein-1 inhibitor T-5224 by multiple human UDP-glucuronosyltransferase isoforms” (Drug Metab Dispos, 2011)
